Experimental data: PubChem BioAssay AID624411 (The Scripps Research Institute Molecular Screening Center, 2012)
The source made the active and inactive calls.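 The calls were made as follows: active = compounds blocking BCL-xL binding with IC50 of 10 µM or lower; inactive = the rest.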

Target: Bcl-2-like protein 1 (Homo sapiens) (UniProt Q07817)
Assay: Bcl-xL inhibition by probe candidates, late-stage follow-up, counter-screen for MCL1-BIM inhibitor project, biochemical, fluorescence polarization, probe report (AID 624411)
Conditions: GST-BCL-xL / FITC-Bim BH3 fluorescence polarization
Outline: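 System: purified GST-Bcl-xL protein / Amount: 12.5 nM GST-Bcl-xL / Buffer or medium: 1x PBS supplemented with 0.001% Brij detergent / Probe or stimulus: FITC-labelled Bim BH3 peptide probe at 4 nM / Timing: compound incubation 20 min at room temperature / Signal: fluorescence polarization, mP / Measure: IC50 from curve fit at 50% inhibition level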

Chain of Bcl-2-like protein 1 (Homo sapiens) (Q07817 whole entry, looked up): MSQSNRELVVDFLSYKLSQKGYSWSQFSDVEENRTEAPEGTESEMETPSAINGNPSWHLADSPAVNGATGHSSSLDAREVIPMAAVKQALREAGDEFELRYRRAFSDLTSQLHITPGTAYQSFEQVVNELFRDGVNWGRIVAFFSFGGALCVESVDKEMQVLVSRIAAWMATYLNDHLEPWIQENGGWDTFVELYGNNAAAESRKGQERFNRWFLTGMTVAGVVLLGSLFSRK

IC50: > 40 µM (inactive)
Structure (SMILES): CCN1CCN(C(c2ccc(C(F)(F)F)cc2)c2ccc3cccnc3c2O)CC1 (stereo unspecified)
